Reference: paper PMC6620733 (Biochemistry, 2019)
Read-outs that look alike come from different tables or passages of the source.

Legend:
full-length Munc13-1 [1] = target: T1, full-length Munc13-1 (Rattus norvegicus, UniProt Q62768); format: cell-based
Procedure, shortened: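 Living HT22 cells (passages 2–16) are transfected with GFP-tagged full-length Munc13-1 (X-tremeGENE HP), then transferred after 24 h into phenol red-free DMEM with 1% FBS. Test compound at 10, 100 or 1000 nM is added at time zero. Confocal imaging every 30 s (488 nm excitation, 500–530 nm emission). Plasma membrane/cytoplasm mean intensity ratio is normalized to time zero. 5–9 cells per concentration, three independent experiments; saturated cells excluded.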

full-length Munc13-1 [2] = target: T1, full-length Munc13-1; assay: In vitro [3H]PDBu binding assay, full-length Munc13-1
Munc13-1 C1 W22A mutant = Munc13-1 C1 W22A mutant (Rattus norvegicus, UniProt Q62768, W588A); assay: In vitro [3H]PDBu binding assay, Munc13-1 C1 domain W22A; conditions: for decrease in affinity of W588A (W22A) mutant C1 domain versus WT: 100% PS
Munc13-1 C1 domain WT = Munc13-1 C1 domain WT (Rattus norvegicus, UniProt Q62768); assay: In vitro [3H]PDBu binding assay, isolated Munc13-1 C1 domain; conditions: for Kd: read-out: Kd for PDBu; for affinity better than that of PDBu: isolated C1 domain
Munc13-1 [3] = target: T2, Munc13-1 (Rattus norvegicus, UniProt Q62768); format: cell-based; conditions: HT22 cells, 0–2 μM, 5 min, confocal
Procedure, shortened: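 HT22 cells are seeded on coverslips at 6 × 10^4/well and, at 70–80% confluency, transfected with Munc13-1-GFP (Lipofectamine, antibiotic-free DMEM). They are exposed to 0.1–2 μM test compound for 5 min, then fixed in 4% PFA for 10 min and imaged by confocal at 63×. Read-out is the ratio of mean membrane intensity (outer 300 nm) to whole-cell intensity. Statistics use two-way ANOVA with Tukey.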

Munc13-1 [4] = target: T2, Munc13-1; assay: Cell fractionation and Western blot of HT22 cells expressing GFP-tagged Munc13-1; format: cell-based; conditions: 1 μM, 5 min, cell fractionation and immunoblot
Procedure, shortened: (§1)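 Transfected HT22 cells (DMEM, 10% FBS, 70–80% confluent, Lipofectamine, antibiotic-free medium) express GFP-Munc13-1 or GFP-bMunc13-2 and are treated with 1 μM test compound. A kit separates the fractions: cytosolic buffer spin at 500g, 5 min; pellet in membrane buffer, 4 °C, 10 min, then 3000g, 5 min. 40 μg protein is run on 4–15% SDS–PAGE (membrane samples unheated). Probes are anti-GFP 1:500, Na,K-ATPase and β-actin 1:2000, with infrared detection.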

Munc13-1^H567K = Munc13-1^H567K (Rattus norvegicus, UniProt Q62768, H567K); format: cell-based; conditions: HT22 cells, 0–2 μM, 5 min
Procedure, shortened: (§2)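 Fixed-cell confocal: HT22 cells in DMEM with 10% FBS and 2 mM glutamine are seeded on coverslips 24 h before transfection. At 70–80% confluence they are transfected (Lipofectamine 3000) with GFP-tagged mutant Munc13-1 plasmid in antibiotic-free medium. Treatment with test compound or PMA at 0.1–2 μM, then fixation in 4% PFA for 10 min and imaging at 63×. Ratio of mean membrane (outer 300 nm) to whole-cell GFP intensity.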

bMunc13-2 [5] = target: T3, bMunc13-2 (Rattus norvegicus, UniProt Q62769); format: cell-based; conditions: HT22 cells, immunoblotting (1 μM) and confocal microscopy (0–2 μM), 5 min
Procedure, shortened: as §1

Munc13-1 C1 domain = Munc13-1 C1 domain (Rattus norvegicus, UniProt Q62768); format: cell-based; conditions: living HT22 cells, 1 μM
Procedure, shortened: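 Live-cell imaging, C1 domain: HT22 cells (passages 2–16; high-glucose DMEM, 10% FBS, 2 mM L-glutamine) are transfected with GFP-tagged Munc13-1 C1 domain (X-tremeGENE HP). After 24 h they are moved to phenol red-free DMEM with 1% FBS. Test compound 1 μM is added at time zero, with confocal images every 30 s (488 nm excitation, 500–530 nm emission). Cytoplasm/nucleus intensity ratio is normalized to time zero. 11–16 cells per treatment, three independent experiments; saturated cells excluded.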

[6] = tested on: endogenous Munc13-1 in primary hippocampal neurons; assay: Expression of endogenous Munc13-1 in primary hippocampal neurons; format: cell-based; conditions: mouse primary hippocampal neurons, 0.1 or 0.5 μM, 24 h
Procedure, shortened: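 Hippocampi come from E18 mouse pups and are dissociated with trypsin/EDTA (20 min, 37 °C). Cells are plated at 8 × 10^4/well on poly-D-lysine coverslips in B-27 medium, and 7–8-day cultures are treated with 0.1 or 0.5 μM for 24 h. Cells are fixed in 4% PFA for 15 min and stained overnight at 4 °C with anti-Munc13-1 1:500, Tuj1 1:1000 and DAPI. Cytosolic Munc13-1 is measured by confocal in 3 wells × 3 cells per group.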

Munc13-1^W588A = Munc13-1^W588A (Rattus norvegicus, UniProt Q62768, W588A); format: cell-based; conditions: HT22 cells, 1 μM, 5 min
Procedure, shortened: as §2

bMunc13-2 [7] = target: T3, bMunc13-2; assay: Translocation of GFP-tagged bMunc13-2 in living HT22 cells; format: cell-based; conditions: living HT22 cells, 10, 100, 1000 nM, 0–15 min
Procedure, shortened: (§3)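 GFP-tagged bMunc13-2 or ubMunc13-2 is expressed in living HT22 cells (passages 2–16, X-tremeGENE HP transfection). Imaging is in phenol red-free DMEM with 1% FBS, 24 h post-transfection. Test compound at 10, 100 or 1000 nM is added at time zero, with confocal frames every 30 s (488/500–530 nm). Plasma membrane/cytoplasm ratio is normalized to time zero. bMunc13-2: 3–6 cells per concentration; ubMunc13-2: 5–9 cells; three independent experiments.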

ubMunc13-2 = ubMunc13-2 (Rattus norvegicus, UniProt Q62769); assay: Translocation of GFP-tagged ubMunc13-2 in living HT22 cells; format: cell-based; conditions: living HT22 cells, 10, 100, 1000 nM, 0–15 min
Procedure, shortened: as §3

[8] = tested on: endogenous Munc13-1 in HT22 cells; assay: Expression of endogenous Munc13-1 in differentiated HT22 cells; format: cell-based, mouse; conditions: 24 h
Procedure, shortened: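 Endogenous protein by Western blot: HT22 cells are differentiated in NeuroBasal medium with […], cAMP, L-glutamine and antibiotics. At 48–72 h after day 0, test compound is added at 0.1 or 0.5 μM for 24 h. Lysis in modified RIPA with protease/phosphatase inhibitors, sonication, 14000g 30 min at 4 °C. 7.5–10% SDS–PAGE, nitrocellulose, 2.5% BSA block. Anti-Munc13-1 1:500 and β-actin 1:5000, HRP secondary, ECL. Densitometric Munc13-1:β-actin ratio.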

PKCδ = PKCδ (Homo sapiens, UniProt Q05655); assay: Translocation of GFP-tagged PKCδ in living HT22 cells; format: cell-based
Procedure, shortened: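 For PKCδ, living HT22 cells (passages 2–16) transiently express GFP-tagged PKCδ (X-tremeGENE HP). After 24 h, medium is changed to phenol red-free DMEM with 1% FBS. Test compound at 10, 100 or 1000 nM is added at time zero, with confocal imaging every 30 s (488 nm excitation, 500–530 nm emission). Nuclear membrane/cytoplasm intensity ratio is normalized to time zero. 4–7 cells per concentration, three independent experiments.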

[9] = read-out: Kd for PDBu, 100:0 PS/PC

T3 sequence (Q62769 1-1985 isoform Q62769-2): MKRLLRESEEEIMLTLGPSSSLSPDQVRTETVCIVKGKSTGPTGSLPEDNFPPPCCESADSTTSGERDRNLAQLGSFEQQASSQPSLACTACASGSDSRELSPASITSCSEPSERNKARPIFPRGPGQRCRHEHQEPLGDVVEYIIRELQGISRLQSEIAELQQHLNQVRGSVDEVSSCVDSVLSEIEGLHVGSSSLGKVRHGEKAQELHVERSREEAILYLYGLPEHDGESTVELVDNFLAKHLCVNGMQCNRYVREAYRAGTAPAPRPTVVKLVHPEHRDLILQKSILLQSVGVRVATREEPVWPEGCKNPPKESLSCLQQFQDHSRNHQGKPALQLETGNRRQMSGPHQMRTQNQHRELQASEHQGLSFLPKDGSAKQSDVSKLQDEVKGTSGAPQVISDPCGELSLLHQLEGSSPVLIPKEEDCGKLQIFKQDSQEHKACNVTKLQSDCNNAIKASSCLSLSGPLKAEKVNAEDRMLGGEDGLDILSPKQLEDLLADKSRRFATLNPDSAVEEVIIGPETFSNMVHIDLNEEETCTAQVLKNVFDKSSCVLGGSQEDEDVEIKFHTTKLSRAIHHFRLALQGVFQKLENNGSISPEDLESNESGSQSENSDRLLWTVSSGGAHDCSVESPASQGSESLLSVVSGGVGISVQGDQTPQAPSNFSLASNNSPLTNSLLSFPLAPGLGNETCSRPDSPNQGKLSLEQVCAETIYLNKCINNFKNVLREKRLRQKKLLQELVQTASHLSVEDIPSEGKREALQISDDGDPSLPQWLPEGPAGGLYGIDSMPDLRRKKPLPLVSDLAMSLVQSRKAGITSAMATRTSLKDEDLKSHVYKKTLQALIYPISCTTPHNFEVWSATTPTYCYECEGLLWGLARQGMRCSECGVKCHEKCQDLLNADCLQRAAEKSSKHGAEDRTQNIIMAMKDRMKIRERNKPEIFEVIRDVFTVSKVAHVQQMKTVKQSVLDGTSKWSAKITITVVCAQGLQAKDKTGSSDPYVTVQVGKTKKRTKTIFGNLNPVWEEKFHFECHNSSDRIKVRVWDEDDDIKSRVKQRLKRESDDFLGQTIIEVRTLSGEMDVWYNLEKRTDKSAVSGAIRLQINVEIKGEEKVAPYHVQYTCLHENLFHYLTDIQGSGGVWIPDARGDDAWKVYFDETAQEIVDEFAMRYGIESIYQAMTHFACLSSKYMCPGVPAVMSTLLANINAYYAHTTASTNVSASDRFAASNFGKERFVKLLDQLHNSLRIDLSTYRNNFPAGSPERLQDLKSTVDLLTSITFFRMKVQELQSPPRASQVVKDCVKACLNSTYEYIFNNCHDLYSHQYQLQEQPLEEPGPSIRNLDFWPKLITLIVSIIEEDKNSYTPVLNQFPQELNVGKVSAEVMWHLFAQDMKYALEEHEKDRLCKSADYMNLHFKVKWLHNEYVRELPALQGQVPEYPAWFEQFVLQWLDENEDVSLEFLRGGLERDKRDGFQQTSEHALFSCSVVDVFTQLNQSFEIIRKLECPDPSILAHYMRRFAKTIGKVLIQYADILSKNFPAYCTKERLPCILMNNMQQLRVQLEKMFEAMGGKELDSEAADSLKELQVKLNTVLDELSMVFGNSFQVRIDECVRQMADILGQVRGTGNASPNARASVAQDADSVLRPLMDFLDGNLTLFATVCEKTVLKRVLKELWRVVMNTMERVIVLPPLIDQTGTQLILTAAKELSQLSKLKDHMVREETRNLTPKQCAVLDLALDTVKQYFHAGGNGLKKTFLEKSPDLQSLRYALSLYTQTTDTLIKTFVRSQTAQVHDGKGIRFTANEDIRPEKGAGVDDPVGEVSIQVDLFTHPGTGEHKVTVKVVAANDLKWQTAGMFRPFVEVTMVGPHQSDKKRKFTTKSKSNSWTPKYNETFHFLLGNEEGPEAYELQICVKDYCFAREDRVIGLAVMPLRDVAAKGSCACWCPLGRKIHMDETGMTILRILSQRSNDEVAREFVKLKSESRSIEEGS
Sequence of PKCδ (Q05655 whole entry): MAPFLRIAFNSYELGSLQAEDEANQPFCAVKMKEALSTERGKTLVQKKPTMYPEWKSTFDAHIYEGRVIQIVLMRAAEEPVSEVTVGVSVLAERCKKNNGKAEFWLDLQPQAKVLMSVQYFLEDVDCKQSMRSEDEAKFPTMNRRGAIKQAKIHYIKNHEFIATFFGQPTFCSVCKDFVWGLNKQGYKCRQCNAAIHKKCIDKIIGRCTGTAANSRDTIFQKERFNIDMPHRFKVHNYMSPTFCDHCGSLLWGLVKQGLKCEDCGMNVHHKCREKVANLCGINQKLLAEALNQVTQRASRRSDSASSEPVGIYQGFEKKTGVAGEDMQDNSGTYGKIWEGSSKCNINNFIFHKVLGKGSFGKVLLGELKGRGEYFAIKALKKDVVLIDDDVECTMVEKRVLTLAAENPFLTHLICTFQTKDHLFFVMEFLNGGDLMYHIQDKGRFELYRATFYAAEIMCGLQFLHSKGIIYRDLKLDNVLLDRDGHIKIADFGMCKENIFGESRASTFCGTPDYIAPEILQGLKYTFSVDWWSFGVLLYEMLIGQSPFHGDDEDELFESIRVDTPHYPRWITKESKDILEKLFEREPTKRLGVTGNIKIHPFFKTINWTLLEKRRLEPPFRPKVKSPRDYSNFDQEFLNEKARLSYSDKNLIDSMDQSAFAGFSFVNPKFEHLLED

## CCCC(=O)O[C@@H]1[C@@H](C)[C@@]2(O)[C@@H](C=C(CO)C[C@]3(O)C(=O)C(C)=C[C@@H]23)[C@@H]2C(C)(C)[C@]12OC(=O)CCC [PDBu, Phorbol 12,13-dibutyrate]
full-length Munc13-1 [1]; living HT22 cells, 1 μM
  effectiveness for inducing translocation relative to bryostatin 1: modestly less effective than was bryostatin 1
full-length Munc13-1 [2]; [9]
  Kd: 0.00709 ± 0.00053 µM
full-length Munc13-1 [2]; read-out: Ki for PDBu, 100% PS, measured in parallel with bryostatin 1
  Ki: 0.0071 ± 0.0005 µM
Munc13-1 C1 W22A mutant
  decrease in affinity of W588A (W22A) mutant C1 domain versus WT: 6.5 fold
Munc13-1 C1 W22A mutant; [9]
  Kd: 0.809 ± 0.0081 µM
Munc13-1 C1 domain WT; 5:95 PS/PC
  Kd: 0.082 ± 0.015 µM
Munc13-1 C1 domain WT; 20:80 PS/PC
  Kd: 0.0695 ± 0.0048 µM
Munc13-1 C1 domain WT; 100:0 PS/PC
  Kd: 0.124 ± 0.013 µM
Munc13-1 C1 domain WT; read-out: Ki for PDBu, PS/PC (20:80, w:w), assayed in parallel
  Ki: 0.0695 ± 0.0048 µM
Munc13-1 C1 domain WT; read-out: Ki for PDBu, PS/PC (100:0)
  Ki: 0.124 ± 0.013 µM

## CCCCCCCCCCCCCC(=O)O[C@@H]1[C@@H](C)[C@@]2(O)[C@@H](C=C(CO)C[C@]3(O)C(=O)C(C)=C[C@@H]23)[C@@H]2C(C)(C)[C@]12OC(C)=O [PMA, phorbol 12-myristate 13-acetate]
Munc13-1 [3]
  translocation of Munc13-1 to the plasma membrane: induced translocation of Munc13-1 to the plasma membrane
Munc13-1 [4]
  transfer of Munc13-1 to membrane fraction: caused Munc13-1 to transfer to the membrane fraction
Munc13-1^H567K
  translocation (localization change) of Munc13-1 H567K: no significant changes in localization
bMunc13-2 [5]
  translocation of GFP-tagged bMunc13-2: translocation similar to that of GFP-tagged Munc13-1

## CCC/C=C/C=C/C(=O)O[C@H]1/C(=C/C(=O)OC)C[C@H]2C[C@H]([C@@H](C)O)OC(=O)C[C@H](O)C[C@@H]3C[C@H](OC(C)=O)C(C)(C)[C@](O)(C[C@@H]4C/C(=C/C(=O)OC)C[C@H](/C=C/C(C)(C)[C@]1(O)O2)O4)O3 [bryostatin 1]
Munc13-1 [3]
  translocation of Munc13-1 to the plasma membrane: induced translocation of Munc13-1 to the plasma membrane
Munc13-1 C1 domain
  translocation of GFP-C1 domain: translocated within 5–20 min from the nucleus to internal membranes but not to the plasma membrane
Munc13-1 [4]
  transfer of Munc13-1 to membrane fraction: caused Munc13-1 to transfer to the membrane fraction
[6]
  expression of endogenous Munc13-1 in cytosol: significantly increased the level of expression of Munc13-1
full-length Munc13-1 [1]; Munc13-1, 15 min value
  stimulation of translocation at 100 nM as fraction of that caused by 1000 nM: 30%
full-length Munc13-1 [1]; living HT22 cells, 1 μM
  translocation of full-length Munc13-1: translocated to the plasma membrane
Munc13-1^W588A
  translocation of full-length Munc13-1 W588A: translocation was lost
Munc13-1^H567K
  translocation (localization change) of Munc13-1 H567K: no significant changes in localization
bMunc13-2 [7]
  translocation of bMunc13-2: clear translocation
ubMunc13-2
  translocation of ubMunc13-2: clear translocation
full-length Munc13-1 [2]
  Ki: 0.00045 ± 4e-05 µM
full-length Munc13-1 [2]; full-length Munc13-1, 100% PS
  affinity better than that of PDBu: approximately 15 fold
Munc13-1 C1 W22A mutant
  Ki: 0.054 ± 0.012 µM
  decrease in affinity of W588A (W22A) mutant C1 domain versus WT: 6.6 fold
[8]; 0.1 and 0.5 μM, immunostaining
  level of endogenous Munc13-1 staining: increased with both doses
[8]; 0.1 or 0.5 μM
  endogenous Munc13-1 levels by Western blot: increased
PKCδ; PKCδ, 15 min value
  stimulation of translocation at 100 nM as fraction of that caused by 1000 nM: 63%
PKCδ; living HT22 cells, 10, 100, 1000 nM, 0–15 min
  translocation of PKCδ: induces translocation of PKCδ to the nuclear membrane and to internal membranes, rather than to the plasma membrane
bMunc13-2 [5]
  translocation of GFP-tagged bMunc13-2: translocation similar to that of GFP-tagged Munc13-1
Munc13-1 C1 domain WT; Ki for bryostatin 1, 5:95 PS/PC, 100 μg/mL lipid, 0.1 mM Ca2+, 100 nM [3H]PDBu
  Ki: 0.0228 ± 0.0018 µM
Munc13-1 C1 domain WT; Ki for bryostatin 1, 20:80 PS/PC, 100 μg/mL lipid, 0.1 mM Ca2+, 100 nM [3H]PDBu
  Ki: 0.0227 µM
Munc13-1 C1 domain WT; Ki for bryostatin 1, 100:0 PS/PC, 100 μg/mL lipid, 0.1 mM Ca2+, 100 nM [3H]PDBu
  Ki: 0.00807 ± 0.0009 µM
Munc13-1 C1 domain WT; 100% PS
  affinity better than that of PDBu: 15 fold
Munc13-1 C1 domain WT; lower PS concentrations
  affinity better than that of PDBu: 3 fold
